The text below walks through data of ChEMBL document CHEMBL1123508, “Relationship between lipophilic character and urinary excretion of nitroimidazoles and nitrothiazoles in rats” (J Med Chem, 1986).

Data set [1] in a line: Partition coefficient (logP). As to conditions: octanol/water.
Data set [2] can be described thus: The amount of unchanged compound detected in urine collected at 0-18 hr after treatment. As to conditions: rat.
Data set [3] can be described thus: The amount of unchanged compound in urine collected at 0-36 hr after treatment. Particulars: rat.
The nature of data set [4]: The amount of unchanged compound in urine collected at 0-54 hr after treatment. Particulars: rat.
Data set [5] in a line: The amount of unchanged compound in urine collected at 0-72 h after treatment. Particulars: rat.
The subject of data set [6] is Rattus norvegicus. Kind of data set: The total 18 hr urinary excretion of unchanged compound reported as log (percent X 10) of the administered dose. Particulars: in vivo.
The test system of data set [7] is Rattus norvegicus. Nature of the data set: The total 54 h urinary excretion of unchanged compound reported as log (percent X 10) of the administered dose. Particulars: in vivo.
Data set [8] relates to Rattus norvegicus. Nature of the data set: The total 72 hr urinary excretion of unchanged compound reported as log (percent X 10) of the administered dose. As to conditions: in vivo.
Data set [9] concerns Rattus norvegicus. Nature of the data set: The total 36 hr urinary excretion of unchanged compound reported as log (percent X 10) of the administered dose. Particulars: in vivo.
The conditions of data set [10]: octanol/water.
The species entered for data set [11] is Rattus norvegicus. As to conditions: in vivo, 18 h.
Data set [12] can be described thus: in vivo. As to conditions: rat, urine.
A short description of data set [13]: The octanol/water partition coefficient was determined. Particulars: read-out: Log K. It is filed as physicochemical. The procedure, abridged:
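Classical shake-flask octanol/water partitioning with 1 M ammonium chloride buffer, pH 9.0, as the aqueous phase. For one compound the aqueous phase was 0.14 M sodium acetate-barbital buffer, pH 3.6. Concentrations in the octanol and/or aqueous layer were read by UV spectrophotometry.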

Data set [14] in a line: (§1) The amount of the unchanged form of compound detected in the urine samples collected at 0-18 hr after the treatment by HPLC technique. It counts as ADME, organism-based. Particulars: rat, read-out: Amount excreted. The procedure, abridged: (§2)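 Female Sprague-Dawley rats (200 ± 20 g) on chow diet, three per compound, dosed ip in Me2SO (50 μmol mL⁻¹ kg⁻¹). Urine pooled over 0-18 h. One mL urine was spiked with internal standard and extracted, the residue was taken up in 200 μL methanol, and 10-20 μL was injected for HPLC of the unchanged drug. Values expressed as log (percent × 10) of dose.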

Data set [15] relates to Rattus norvegicus. Kind of data set: The total 18 hr urinary excretion of the unchanged form of compound in urine was reported as log (percent X 10) of the administered dose by HPLC technique. It is filed as ADME, organism-based. As to conditions: in vivo. An outline of the steps:
as §2

For data set [16], the species on record is Rattus norvegicus. Described as §1. It is filed as functional. The procedure, abridged:
as §2

In the case of `Cc1ncc([N+](=O)[O-])n1CC(O)Cn1c([N+](=O)[O-])cnc1C`, the logP in [1] was 0.31. Further, the dose excreted in data set [2] stood at 18.2%; in data set [3] it was 22.8%; in data set [4], 22.8%; in data set [5], 22.8%; in data set [12], 15.7%. Further, the “Log BR” value is recorded as 2.26 in [6]; 2.358 in [7]; 2.358 in data set [8]; 2.358 in [9]; 2.196 in data set [11]. In [10], the “Log k'” value worked out at 0.199.

For the compound `Cc1ncc([N+](=O)[O-])n1CC(O)CO` (centres undefined), in [13], the logP was -0.63. Further, the dose excreted in [2] was 14.3%; in [3], 64.3%; in data set [4] it was 66.4%; in data set [5] it was 66.4%. Moreover, the “Log BR” value is listed as 2.155 in data set [6], 2.822 in data set [7], 2.822 in data set [8] and 2.808 in [9]. Also, the “Log k'” value in data set [10] is recorded as -0.199.

`Cc1ncc([N+](=O)[O-])n1CC(=O)Nc1ncccn1`: in data set [1], the logP was -0.3. Moreover, the dose excreted in data set [14] came out at 35.4%; in [2] it was 37.1%; in data set [3], 38.9%; in [4], 42.1%; in data set [5], 42.1%. Besides, in data set [15], the “log(10 × % of dose excreted unchanged in urine)” value amounted to 2.549. Further, the “Log BR” value in data set [6] is 2.569; in data set [7], 2.701; in [8] it was 2.701; in data set [9] it was 2.59. For the same compound, in [10], the “Log k'” value is on record as -0.115.

As for `Cc1ncc([N+](=O)[O-])n1CCS(C)(=O)=O`, the logP in data set [1] is -0.35. The dose excreted was 25.2% in data set [2], 27.9% in data set [3], 28% in data set [4] and 28% in data set [5]. The “log(10 × % of dose excreted unchanged in urine)” value in data set [15] was found to be 2.394. Moreover, the “Log BR” value was found to be 2.401 in [6], 2.448 in data set [7], 2.448 in [8] and 2.446 in [9]. Also, the Amount excreted in [16] was found to be 24.8%. In [10], the “Log k'” value is reported as -0.097.

`Cn1c([N+](=O)[O-])cnc1C=O`: the logP in data set [1] is -0.69. Also, the dose excreted in data set [14] is 10.4%; in data set [2] it was 10.6%; in data set [3], 29.9%; in data set [4], 29.9%; in data set [5] it was 29.9%. Moreover, the “log(10 × % of dose excreted unchanged in urine)” value in data set [15] was 2.023. In addition, the “Log BR” value in data set [6] stood at 2.025; in data set [7], 2.477; in data set [8], 2.477; in data set [9], 2.477. In addition, the “Log k'” value in data set [10] is -0.067.

For `Cn1c([N+](=O)[O-])cnc1/C=C/c1ccnc(N)n1` [AZANIDAZOLE], in data set [1], the logP came to 0.85. For the same compound, the dose excreted stood at 11.3% in [14]; 13.8% in data set [2]; 16% in data set [3]; 16% in [4]; 16% in data set [5]. Further, the “log(10 × % of dose excreted unchanged in urine)” value in [15] turned out to be 2.054. For the same compound, the “Log BR” value in data set [6] is listed as 2.142; in data set [7] it was 2.202; in [8], 2.202; in [9] it was 2.202. Moreover, the “Log k'” value in data set [10] turned out to be 0.423.

In the case of `CCS(=O)(=O)CCn1c([N+](=O)[O-])cnc1C` [TINIDAZOLE], the logP in [1] was -0.36. Also, the dose excreted was found to be 27.3% in data set [14]; 29.4% in data set [2]; 66.3% in data set [3]; 66.3% in [4]; 66.3% in [5]. In data set [15], the “log(10 × % of dose excreted unchanged in urine)” value came to 2.436. The “Log BR” value in [6] was 2.468; in data set [7], 2.822; in data set [8], 2.822; in [9] it was 2.822. The “Log k'” value in [10] is reported as -0.125.

On to `Cc1ncc([N+](=O)[O-])n1CCO` [METRONIDAZOLE], for which the logP in [1] was -0.1. Also, the dose excreted in [14] came to 25%; in data set [2] it was 30.5%; in data set [3], 49.2%; in data set [4], 49.2%; in data set [5], 49.2%. Also, in [15], the “log(10 × % of dose excreted unchanged in urine)” value worked out at 2.407. Further, the “Log BR” value turned out to be 2.484 in [6], 2.692 in data set [7], 2.692 in data set [8] and 2.692 in data set [9]. In addition, the “Log k'” value in data set [10] is on record as -0.067.
